This note sets out measurements from PMC11974842 (bioRxiv, 2025).

Sequences and labels used below:
T1: ScNar1 (Saccharomyces cerevisiae, UniProt P23503 1-491)
T1 sequence: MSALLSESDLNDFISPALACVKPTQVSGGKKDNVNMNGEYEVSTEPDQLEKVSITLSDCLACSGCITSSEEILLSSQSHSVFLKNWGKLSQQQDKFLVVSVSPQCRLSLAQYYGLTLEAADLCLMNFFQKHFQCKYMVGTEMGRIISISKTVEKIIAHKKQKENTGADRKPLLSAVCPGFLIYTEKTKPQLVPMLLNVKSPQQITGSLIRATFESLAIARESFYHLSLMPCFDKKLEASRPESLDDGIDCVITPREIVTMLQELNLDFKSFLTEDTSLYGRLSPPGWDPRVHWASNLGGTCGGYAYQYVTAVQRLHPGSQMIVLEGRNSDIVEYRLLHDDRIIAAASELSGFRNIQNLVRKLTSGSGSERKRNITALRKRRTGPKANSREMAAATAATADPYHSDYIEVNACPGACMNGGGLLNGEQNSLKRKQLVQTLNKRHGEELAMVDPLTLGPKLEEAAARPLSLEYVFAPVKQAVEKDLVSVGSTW

B1: Leu1: S. cerevisiae Leu1 with N-terminal His6-TEV tag (protein)
chain: MVYTPSKGPRTLYDKVFDAHVVHQDENGSFLLYIDRHLVHEVTSPQAFEGLENAGRKVRRVDCTLATVDHNIPTESRKNFKSLDTFIKQTDSRLQVKTLENNVKQFGVPYFGMSDARQGIVHTIGPEEGFTLPGTTVVCGDSHTSTHGAFGSLAFGIGTSEVEHVLATQTIIQAKSKNMRITVNGKLSPGITSKDLILYIIGLIGTAGGTGCVIEFAGEAIEALSMEARMSMCNMAIEAGARAGMIKPDETTFQYTKGRPLAPKGAEWEKAVAYWKTLKTDEGAKFDHEINIEAVDVIPTITWGTSPQDALPITGSVPDPKNVTDPIKKSGMERALAYMGLEPNTPLKSIKVDKVFIGSCTNGRIEDLRSAAAVVRGQKLASNIKLAMVVPGSGLVKKQAEAEGLDKIFQEAGFEWREAGCSICLGMNPDILDAYERCASTSNRNFEGRQGALSRTHLMSPAMAAAAGIAGHFVDIREFEYKDQDQSSPKVEVTSEDEKELESAAYDHAEPVQPEDAPQDIANDELKDIPVKSDDTPAKPSSSGMKPFLTLEGISAPLDKANVDTDAIIPKQFLKTIKRTGLKKGLFYEWRFRKDDQGKDQETDFVLNVEPWREAEILVVTGDNFGCGSSREHAPWALKDFGIKSIIAPSYGDIFYNNSFKNGLLPIRLDQQIIIDKLIPIANKGGKLCVDLPNQKILDSDGNVLVDHFEIEPFRKHCLVNGLDDIGITLQKEEYISRYEALRREKYSFLEGGSKLLKFDNVPKRKAVTTTFDKVHQDW
B2: ScCia1, strep-tagged bait (natural protein)
chain: MASINLIKSLKLYKEKIWSFDFSQGILATGSTDRKIKLVSVKYDDFTLIDVLDETAHKKAIRSVAWRPHTSLLAAGSFDSTVSIWAKEESADRTFEMDLLAIIEGHENEVKGVAWSNDGYYLATCSRDKSVWIWETDESGEEYECISVLQEHSQDVKHVIWHPSEALLASSSYDDTVRIWKDYDDDWECVAVLNGHEGTVWSSDFDKTEGVFRLCSGSDDSTVRVWKYMGDDEDDQQEWVCEAILPDVHKRQVYNVAWGFNGLIASVGADGVLAVYEEVDGEWKVFAKRALCHGVYEINVVKWLELNGKTILATGGDDGIVNFWSLEKAA
B3: R127E (protein, UniProt Q05583 1-330, looked up, variant R127E)
Cytosolic iron-sulfur protein …: B2 chain with R127E
B4: R127ACia1: ScCia1 variant (protein)
chain: B2 chain with R127A
modifications: left off: His6, N-terminal, state not stated
B5: Nar1: full-length S. cerevisiae Nar1 with N-terminal His6-SUMO tag (protein)
chain: T1 sequence
B6: Nar1 TCR-peptide variant: ScNar1 with C-terminal Trp substituted with Ala (protein)
chain: T1 sequence with W491A

In test [1] the target is FITC-4mer probe (last 4 residues of ScLeu1) (Saccharomyces cerevisiae) (UniProt P07264). The test can be described thus: fluorescence polarisation. (In general: In fluorescence polarisation assays a small probe gives low polarisation when free and higher when bound to something large.)
For test [2], the target named is ScCia2 (Saccharomyces cerevisiae). The test can be described thus: MST.
The test system of test [3] is ScCTC (Cia1, Cia2, Met18). The test can be described thus: Affinity copurification with ScCTC. In kind it is binding, Saccharomyces cerevisiae. To be noted: streptactin eluate, strep-tagged Cia2 bait, SDS-PAGE / western blot. In a few lines: (§1)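 Nar1 is the prey. Strep-tagged bait is either single CTC subunits (Cia1 alone) or combinations (Cia1-Cia2, or full Cia1-Cia2-Met18 complex). Eluates are analysed by SDS-PAGE and western blot for copurifying Nar1. Uncropped gels, including input samples and controls, accompany the analysis.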

For test [4], the target named is B2. The test can be described thus: pull-down.
For a further test, the target named is T1, ScNar1. Nature of the test: pull-down.
Another test deals with full-length Nar1. Nature of the test: Affinity copurification of CTC with ScCia1 variants and full-length Nar1. It counts as binding, Saccharomyces cerevisiae. As to conditions: ScCia1 variants incorporated into the CTC.
For another test, the system named is SPCNar1. The test can be described thus: Affinity copurification of ScCia1 variants with SPCNar1. To be noted: ScCia1 variants with Met18 and strep-tagged Cia2 bait, western blot. It counts as binding, Saccharomyces cerevisiae.
The subject of a further test is ScCia1-Cia2. The test can be described thus: Affinity copurification with ScCia1-Cia2. In kind it is binding, Saccharomyces cerevisiae. To be noted: streptactin eluate, SDS-PAGE / western blot. The essentials: as §1
A further test deals with ScCia1. The test can be described thus: Affinity copurification with ScCia1. In kind it is binding, Saccharomyces cerevisiae. As to conditions: streptactin eluate, SDS-PAGE / western blot. In a few lines:
as §1
For orientation: Immunoblotting shows a protein as a band on a membrane.

For a further test, the system named is ScCTC-Leu1 complex. The test can be described thus: Competition of Nar1 with Leu1 for the CTC. As to conditions: Nar1 0.25-1.0 molar equivalents relative to Leu1; streptactin eluate, SDS-PAGE. In kind it is binding, Saccharomyces cerevisiae.

Substitutions are numbered along the chain they refer to. Names and notes keep the numbering of the source. A value given as a limit tells only on which side of the number the result lay.

As a reminder, the Kd is the concentration at which binding is half-saturated. The low end stands for tighter binding, the high end for weaker binding.

As for CtCia1-Cia2 complex, the Kd in test [1] worked out at 25 µM.

In [1], “ScCia1-Cia2 complex (from UniProt Q05583 1-330)” registered a Kd of 86 µM.

Turning to “ScCia1 Y254A (from UniProt Q05583 1-330) (natural protein)”, in test [2], the fold increase in KD against wild-type Cia1 was more than 10 fold.

In test [1], “HsCia1-Cia2a complex (from UniProt O76071 1-339; Q9H5X1 1-160)” registered a dissociation constant Kd of 48 µM.

B1: the “copurification with the CTC” value in test [3] is on record as “requires its C-terminal Trp to interact with the CTC in vitro”.

As for KDLVSVGSTW (domain or fragment) [SPCNar1 (SUMO peptide carrier with Nar1 residues 482-491)], the binding result in [4] is listed as “binds”.

For B2, in the test with ScNar1, the binding result is recorded as “binds”.

For the molecule B3, in the test on full-length Nar1, the “interaction with full-length Nar1” value is recorded as “none of the Cia1 variants tested, including the charge swapped R127E variant, completely blocked interaction”.

Turning to B4, the “interaction with SPCNar1” value in the test with SPCNar1 is “diminished the amount”.

In the case of B5, the “copurification with the CTC” value in test [3] is “Nar1 eluting with Cia1, Cia1-Cia2, and the full CTC”. The “copurification with Cia1-Cia2” value in the test on ScCia1-Cia2 was “Nar1 eluting with Cia1, Cia1-Cia2, and the full CTC”. Further, in the test on ScCia1, the “copurification with Cia1” value was “Nar1 eluting with Cia1, Cia1-Cia2, and the full CTC”. In the test with ScCTC-Leu1 complex, the “competition with Leu1 for binding to the CTC” value was “the interaction of Nar1 and Leu1 with the CTC is mutually exclusive”.

B6: the “copurification with the CTC” value in [3] is reported as “less Nar1 TCR-peptide variant was found in the eluate”.
